The text below walks through data of ChEMBL document CHEMBL1138710, “A nonhydrolyzable analogue of phosphotyrosine, and related aryloxymethano- and aryloxyethano-phosphonic acids as motifs for inhibition of phosphatases” (Bioorg Med Chem Lett, 2004).

Assay [1] deals with T1, Serine/threonine-protein phosphatase (Enterobacteria phage lambda) (UniProt P03772).
T1 sequence (whole entry): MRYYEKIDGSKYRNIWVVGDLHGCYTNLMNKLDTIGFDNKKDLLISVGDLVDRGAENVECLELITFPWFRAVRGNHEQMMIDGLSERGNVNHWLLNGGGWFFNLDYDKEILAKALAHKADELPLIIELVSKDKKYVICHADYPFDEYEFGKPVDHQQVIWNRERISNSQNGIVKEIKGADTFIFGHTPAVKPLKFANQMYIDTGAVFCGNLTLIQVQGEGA
The assay can be described thus: Inhibition constant for lambda protein phosphatase in presence of [Mn2+] at 5 mM pH 7.3.

In assay [2] the target is Alkaline phosphatase (Escherichia coli K-12) (UniProt P00634). The assay can be described thus: Inhibition constant for Escherichia coli alkaline phosphatase at pH 9. In outline: (§1)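 Competitive inhibition kinetics with p-nitrophenyl phosphate as substrate at 25°C, in 100 mM TRIS, 1 mM ZnCl2, 1 mM MgCl2, pH 9.0. Ki (mM) was derived from the competitive inhibition rate equation.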
Chain of Alkaline phosphatase (Escherichia coli K-12) (P00634 whole entry): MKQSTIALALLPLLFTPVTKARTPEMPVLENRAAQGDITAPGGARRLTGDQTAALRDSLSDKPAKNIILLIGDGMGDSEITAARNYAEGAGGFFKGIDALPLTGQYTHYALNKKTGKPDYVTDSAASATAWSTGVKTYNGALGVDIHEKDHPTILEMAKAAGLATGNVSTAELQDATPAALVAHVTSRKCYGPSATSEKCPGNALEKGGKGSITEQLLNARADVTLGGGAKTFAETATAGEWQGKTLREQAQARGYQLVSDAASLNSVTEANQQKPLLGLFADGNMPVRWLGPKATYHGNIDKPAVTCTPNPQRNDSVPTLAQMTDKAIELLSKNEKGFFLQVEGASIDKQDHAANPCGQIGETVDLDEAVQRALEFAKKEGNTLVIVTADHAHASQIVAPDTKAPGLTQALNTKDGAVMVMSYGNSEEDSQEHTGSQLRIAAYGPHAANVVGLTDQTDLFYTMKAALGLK

The species named for assay [3] is Homo sapiens. Briefly: Inhibition constant for human placental alkaline phosphatase at pH 9. Summed up: as §1
Assay [4] in a line: Inhibition constant protein phosphatase 2C in presence of [Mn2+] at 5 mM pH 7.5. In outline: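 Competitive inhibition kinetics with p-nitrophenyl phosphate substrate (Km 1.1 mM under these conditions) at 25°C, in 100 mM TRIS, 5 mM MnCl2, 1 mM DTT, pH 7.5. Ki (mM) was derived from the competitive inhibition rate equation.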
Assay [5] has as its target Secreted effector protein (Yersinia pestis) (UniProt O68720). Briefly: Inhibition constant for YOP protein tyrosine phosphatase at pH 6.6. Summed up:
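Competitive Ki (mM) measured at 25°C against p-nitrophenyl phosphate substrate, in 100 mM succinate, 150 mM NaCl, pH 6.6.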

Assay [6] can be described thus: Inhibition constant for protein phosphatase 2C in presence of [Mn2+] at 1 mM pH 7.5. Summed up: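 Kinetics at 25°C with p-nitrophenyl phosphate substrate in 100 mM TRIS, 1 mM MnCl₂, 1 mM DTT, pH 7.5. Mn²⁺ was lowered from 5 mM for compounds precipitating at that level. Substrate Km was 1.1 mM and matched within error at both Mn²⁺ levels. Ki (mM) from a competitive inhibition model.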

The species entered for assay [7] is Homo sapiens. The assay can be described thus: Inhibition constant for human placental alkaline phosphatase at pH 9; No reduction in rate.
The target in assay [8] is Alkaline phosphatase (Escherichia coli K-12) (UniProt P00634). The assay can be described thus: Inhibition constant for Escherichia coli alkaline phosphatase at pH 9; No reduction in rate.

`O=C(O)Cc1ccc(OCCP(=O)(O)O)cc1`: the Inhibition in assay [1] was 0.12 mM; in assay [2], 0.6 mM; in assay [3] it was 0.14 mM; in assay [4], 0.23 mM; in assay [5], 19 mM.
Taken in the same sequence, the figures for `N[C@@H](Cc1ccc(OCP(=O)(O)O)cc1)C(=O)O` were 0.02 mM, 5 mM, 1.7 mM, 0.76 mM and 21 mM.
Consider `O=P(O)(O)CCOc1ccccc1`, for which the Inhibition in assay [1] is 0.05 mM; in assay [2], 0.1 mM; in assay [3] it was 0.11 mM; in assay [6] it was 0.4 mM; in assay [5], 2.17 mM.
`N[C@H](Cc1ccc(OCP(=O)(O)O)cc1)C(=O)O`: the Inhibition in assay [1] came to 0.03 mM; in assay [2], 4.8 mM; in assay [3], 1.85 mM; in assay [4] it was 0.34 mM; in assay [5] it was 0.63 mM.
Take `O=C(O)Cc1ccc(OCP(=O)(O)O)cc1`: the Inhibition in assay [1] was 0.19 mM; in assay [2], 5.1 mM; in assay [4] it was 0.13 mM; in assay [7], “No inhibition”; in assay [5], 12 mM.
On to `O=P(O)(O)COc1ccccc1`, for which the Inhibition was 0.27 mM in assay [1]; 0.9 mM in assay [3]; “No inhibition” in assay [8]; 0.32 mM in assay [6]; 5 mM in assay [5].
Turning to `O=C(O)c1cccc2cc(OCP(=O)(O)O)ccc12`, the Inhibition in assay [1] was 0.03 mM; in assay [2], 4.2 mM; in assay [3], 3.4 mM; in assay [4] it was 0.06 mM; in assay [5], 2.2 mM.
As for `O=P(O)(O)CSc1ccccc1`, the Inhibition in assay [1] amounted to 0.33 mM; in assay [2], 0.04 mM; in assay [3], 0.13 mM; in assay [6] it was 0.17 mM; in assay [5], 4.6 mM.
Turning to `O=P(O)(O)COc1ccc2ccccc2c1`, the Inhibition result in assay [1] was “Precipitation”; in assay [2], 4 mM; in assay [3], 1.1 mM; in assay [4], “Precipitation”; in assay [5] it was 6.3 mM.
On to `O=P(O)(O)CCSc1ccccc1`, for which the Inhibition is 0.14 mM in assay [1]; 0.9 mM in assay [2]; 0.69 mM in assay [3]; 0.3 mM in assay [6]; 10 mM in assay [5].
